GPR7 antag: GPR7 receptor antagonists, primary screen, cell-based, fluorescence, single concentration; Neuropeptides B/W receptor type 1 (Homo sapiens), P48145; GPR7-expressing cells, fluorescence antagonist assay; inhibition, % at 4.4 µM; 290,000 tested, 1.1% active; AID 1861, 2009; in the data active = inhibition above about 16%, passing the limit was not always enough;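 note: cells stimulated with the agonist NPW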
Target sequence (P48145 whole entry, looked up): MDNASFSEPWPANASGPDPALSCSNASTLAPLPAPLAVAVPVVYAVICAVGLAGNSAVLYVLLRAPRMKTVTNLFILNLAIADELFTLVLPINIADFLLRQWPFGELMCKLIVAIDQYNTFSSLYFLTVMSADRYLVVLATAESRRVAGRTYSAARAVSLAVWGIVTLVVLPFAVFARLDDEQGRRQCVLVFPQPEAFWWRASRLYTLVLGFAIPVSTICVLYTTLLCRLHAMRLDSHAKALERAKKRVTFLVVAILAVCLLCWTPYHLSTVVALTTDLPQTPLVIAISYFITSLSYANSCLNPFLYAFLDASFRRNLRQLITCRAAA
TRPN1 ag: zebrafish TRPN1 channel agonists, primary screen, cell-based, HEK293, calcium fluorescence; transient receptor potential cation channel N1 (TRPN1/NompC), Danio rerio; activation, % at 3 µM; HEK293 zebrafish TRPN1-YFP, Fluo-8 calcium fluorescence; 100% = response to 87 µM carbachol; 220,000 tested, 0.18% active;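 active = activation above its plate's cutoff, the mean activation of test wells on that plate plus 3 SD, cut at about 19% in these data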
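Material: zebrafish TRPN1-YFP in HEK293 cells. Doses: one dose of 3 µM, 0.3% DMSO. Incubation: dye 1 h 37 °C plus 30 min RT. Measured by: intracellular calcium fluorescence with Fluo-8.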
TRPML3 agonist: human TRPML3 channel agonists, primary screen, cell-based, HEK293 TRPML3-YFP, Fluo-8 calcium fluorescence, 3 µM; activation, % at 3 µM; Mucolipin-3 (Homo sapiens), Q8TDD5; 100% = the carbachol control signal; 220,000 tested, 0.29% active;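 active = activation above its plate's cutoff, the mean activation of the plate's test wells plus 3 SD, cut at about 12% in these data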
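Test system: HEK293 cells stably carrying human TRPML3-YFP; Doses: single dose, 3 µM final nominal compound, 0.3% DMSO final; Schedule: dye loading 1 h 37 °C then 30 min ambient, 125 s read; Technique: Fluo-8 calcium fluorescence; Benchmarks: high control carbachol 87 µM, low control DMSO.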
TAAR1 ag: human TAAR1 agonists, primary screen, Fluo-8 calcium fluorescence, CHO RD-HGA16 cells; Trace amine-associated receptor 1 (Homo sapiens), Q96RJ0; vehicle wells 0%, saturating PEA agonist 100%; activation, % at 3 µM; 360,000 tested, 0.99% active;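 active = activation above the mean activation of all test compounds in the run plus 3 SD, cut at about 38% in these data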
Target sequence (Q96RJ0 whole entry, looked up): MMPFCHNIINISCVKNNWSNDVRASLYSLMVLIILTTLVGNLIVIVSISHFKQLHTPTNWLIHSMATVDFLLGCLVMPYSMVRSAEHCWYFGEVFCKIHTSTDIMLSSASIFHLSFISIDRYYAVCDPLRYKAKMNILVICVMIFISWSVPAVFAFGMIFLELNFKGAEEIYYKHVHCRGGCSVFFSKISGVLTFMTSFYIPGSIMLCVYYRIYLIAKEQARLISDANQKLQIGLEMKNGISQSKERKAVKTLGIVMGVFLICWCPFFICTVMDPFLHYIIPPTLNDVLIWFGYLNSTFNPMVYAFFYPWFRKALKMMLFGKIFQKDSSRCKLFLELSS
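Assay system: CHO-derived RD-HGA16 cells with stable Gα16 and human TAAR1; timing: 17-24 h seeding, 75 min 37 °C dye, 30 min RT; read-out: % activation from peak over basal fluorescence ratio, DMSO-to-PEA scaled; measured by: kinetic Fluo-8 calcium fluorescence; benchmarks: low control DMSO, high control PEA (EC100); doses: 3 µM single concentration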
LANA-H2A inh: blockers of LANA interaction with H2A/H2B – biochemical, FP readout, HTS, primary screen; inhibition, % (no concentration beside the values); 320,000 tested, 0.6% active; Protein LANA1 (Human herpesvirus 8 type P (isolate GK18)), Q9QR71; cell-free LANA-H2A/H2B peptide, fluorescence polarization; AID 2629, 2010; in the data active = inhibition mostly above about 10%, no sharp cut-off; inactive = mostly below about 6.7%
TAAR1 antag: human TAAR1 antagonists, primary screen, Fluo-8 calcium fluorescence, CHO RD-HGA16 cells | antagonist | inhibition, % at 3 µM | 360,000 tested, 1.5% active;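 active = inhibition above a per-plate cutoff, the mean inhibition of test compounds on that plate plus 3 SD, cut at about 49% in these data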
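test system = CHO RD-HGA16 cells bearing hTAAR1 | replication = singlicate | controls = DMSO-only wells and EC80 β-PEA-stimulated wells | reagent = EC80 β-phenethylamine stimulus | read-out basis = percent inhibition of PEA-evoked calcium signal, max/basal emission ratio | schedule = seeding 17-24 h prior, 75-min 37 °C, 30-min RT dye loading | signal = kinetic Fluo-8 calcium fluorescence measurement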
TAAR1 ag conf: human TAAR1 agonists, retest of hits, confirmation, Fluo-8 calcium fluorescence, CHO RD-HGA16 cells. shares compounds with TAAR1 ag. scaled: DMSO 0%, maximal phenethylamine 100%. activation, % at 3 µM. 2,400 tested, 82% active;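 active = activation above a cutoff set at the run's mean compound activation plus 3 SD, cut at about 39% in these data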
Ga16 ag counter: nonselective calcium mobilization agonists, CHO-Ga16 cells, counter-screen for hTAAR1 agonist project, cell-based, fluorescence, CHO-Ga16 parental line; activation, % at 3 µM; 2,400 tested, 50% active; Fluo-8 calcium fluorescence; normalized to maximal ATP response, DMSO zero; shares compounds with TAAR1 ag;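 active = activation above the run cutoff, the mean activation over all tested wells plus 3 SD, cut at about 12% in these data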
TAAR1 desensitize: TAAR1 desensitization by agonist hits, confirmation, counter-screen for TAAR1 agonist project, cell-based, fluorescence, tachyphylaxis; CHO RD-HGA16 hTAAR1, Fluo-8 calcium, beta-PEA response inhibition; AID 651951, 2012; 2,400 tested, 46% active; shares compounds with TAAR1 ag; inhibition, % at 3 µM;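 active = inhibition above the run cutoff, the mean inhibition of all test compounds plus 3 SD, cut at about 49% in these data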;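 note: beta-PEA stimulus applied at its EC80; loss of beta-PEA calcium signal after compound pretreatment read as receptor desensitization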
Ga16 nonsel ant: inhibition of ATP-evoked calcium response in CHO-Ga16 cells, counter-screen for TAAR1 agonist project, cell-based, fluorescence; shares compounds with TAAR1 ag; CHO-Ga16 ATP-induced calcium, Fluo-8 fluorescence; inhibition, % at 3 µM; 2,400 tested, 39% active; AID 651952, 2012;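 active = inhibition above the plate's mean compound inhibition plus 3 SD, computed per plate, cut at about 22% in these data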
Hits are given with their value. Hits are enriched below; roughly 3.4% of the tested compounds scored in any of these assays.

`C=CCNc1nc(-c2ccccc2)nc(-n2ccnc2)n1` gave GPR7 antag inactive, TRPN1 ag inactive, TRPML3 agonist inactive, TAAR1 ag 46.3, LANA-H2A inh inactive, TAAR1 antag inactive, TAAR1 ag conf inactive, Ga16 ag counter inactive, TAAR1 desensitize inactive and Ga16 nonsel ant inactive.
For O=C(OCCN1C(=O)c2cccc3c(N4CCOCC4)ccc(c23)C1=O)c1ccccc1Cl the results were GPR7 antag inactive, TRPN1 ag inactive, TRPML3 agonist inactive, TAAR1 ag 128, LANA-H2A inh 27, TAAR1 antag 105, TAAR1 ag conf 93, Ga16 ag counter 94, TAAR1 desensitize 95 and Ga16 nonsel ant 86.
`COc1ccc(CC(N)c2csc(Nc3nccc(C(F)(F)F)n3)n2)cc1` (centres undefined) gave TAAR1 ag 51.8, TAAR1 antag inactive, TAAR1 ag conf 52.5, Ga16 ag counter 20.9, TAAR1 desensitize inactive and Ga16 nonsel ant 22.9.
`CC12CCC3c4ccc(OCC(=O)O)cc4CCC3C1CCC2=O` (centres undefined) gave TAAR1 ag inactive and TAAR1 antag inactive.
CC[C@]12c3[nH]c4ccc(OC)cc4c3CCN1C(=O)C(CC(=O)NCCc1ccccn1)C[C@@H]2C(=O)N1CCN(C(=O)c2ccco2)CC1 (some centres undefined) was read as TAAR1 ag inactive and TAAR1 antag inactive.
COc1ccc(CN(C)C(=O)Cn2cc(C)c(=O)[nH]c2=O)cc1OC was read as TAAR1 ag inactive and TAAR1 antag inactive.
OCC1OC(n2cnc3c(NCCc4ccccc4)ncnc32)C(O)C1O (centres undefined) was read as TAAR1 ag 70, LANA-H2A inh inactive, TAAR1 antag inactive, TAAR1 ag conf 75, Ga16 ag counter inactive, TAAR1 desensitize 65 and Ga16 nonsel ant inactive.
C#CC1(O)CCC2C3CCC4=Cc5oncc5CC4(C)C3CCC21C (centres undefined) was read as TAAR1 ag 51.4, TAAR1 antag 64.6, TAAR1 ag conf 62.1, Ga16 ag counter 31.2, TAAR1 desensitize 69.7 and Ga16 nonsel ant 34.9.
For CC(C)NC(=S)NC(=O)c1ccc(-c2ccccc2)cc1 the results were GPR7 antag inactive, TRPN1 ag inactive, TRPML3 agonist inactive, TAAR1 ag 49, LANA-H2A inh inactive, TAAR1 antag inactive, TAAR1 ag conf inactive, Ga16 ag counter inactive, TAAR1 desensitize inactive and Ga16 nonsel ant inactive.
O=C(O)c1ccccc1C(=O)NCCCCCCNC(=O)c1ccccc1C(=O)O was read as GPR7 antag inactive, TAAR1 ag inactive, LANA-H2A inh inactive and TAAR1 antag inactive.
For NC(Cc1ccc(C(F)(F)F)cc1)c1csc(NC(=O)Nc2ccccc2)n1 (centres undefined) the results were TAAR1 ag 50.4, TAAR1 antag inactive, TAAR1 ag conf 60.9, Ga16 ag counter 39.7, TAAR1 desensitize 62.6 and Ga16 nonsel ant 53.1.
`NNc1nc(Nc2ccccc2)nc(N2CCCCC2)n1` gave GPR7 antag inactive, TRPN1 ag inactive, TRPML3 agonist inactive, TAAR1 ag 45, LANA-H2A inh inactive, TAAR1 antag inactive, TAAR1 ag conf 66, Ga16 ag counter inactive, TAAR1 desensitize inactive and Ga16 nonsel ant inactive.
`COc1cc(CN2CCC(n3nccc3NC(=O)C3CC3)CC2)cc(OC)c1` gave GPR7 antag inactive, TAAR1 ag inactive, LANA-H2A inh inactive and TAAR1 antag inactive.
Screening OC(COc1ccc(CNCCc2ccccc2F)cc1)CN1CCCCC1 (centres undefined) returned GPR7 antag inactive, TRPN1 ag inactive, TRPML3 agonist inactive, LANA-H2A inh inactive, Ga16 ag counter inactive and Ga16 nonsel ant inactive.
CN(C)c1ccc(N(C)C)c(C(O)(c2ccccc2)c2ccccc2)c1 was read as TAAR1 ag inactive and TAAR1 antag inactive.
Screening COc1ccc(NC(=O)CSCC(=O)Nc2cc(Cl)ccc2N2CCCC2)cc1 returned GPR7 antag inactive, TAAR1 ag inactive, LANA-H2A inh inactive and TAAR1 antag inactive.
Screening Clc1cccc2c3c([nH]c12)CCNC3 returned GPR7 antag inactive, TAAR1 ag 60, LANA-H2A inh inactive, TAAR1 antag inactive, TAAR1 ag conf 87, Ga16 ag counter inactive, TAAR1 desensitize 66 and Ga16 nonsel ant inactive.
COc1ccc(C(=O)Nc2nc3cc(OC)c(OC)cc3c(=O)[nH]2)cc1 was read as GPR7 antag inactive, TRPN1 ag inactive, TRPML3 agonist inactive, TAAR1 ag inactive, LANA-H2A inh inactive and TAAR1 antag inactive.
Screening CC(C)(C)c1ccc(S(=O)(=O)NC(=O)C2(C)CCN2C(=O)c2cccc3ccccc23)cc1 (centres undefined) returned TAAR1 ag 45.6, TAAR1 antag inactive, TAAR1 ag conf 66.5, Ga16 ag counter 14.1, TAAR1 desensitize inactive and Ga16 nonsel ant inactive.
For O=C(O)C1C2CCC(C2)C1C(=O)NCCc1ccccc1 (centres undefined) the results were GPR7 antag inactive, LANA-H2A inh inactive, Ga16 ag counter inactive and Ga16 nonsel ant inactive.
Screening Cc1ccc(S(=O)(=O)N2CCCCC2CCNC(=O)C(=O)NCC2CCCO2)cc1 (centres undefined) returned TAAR1 ag inactive, LANA-H2A inh inactive and TAAR1 antag inactive.
